According to ChEMBL document CHEMBL1124986, “Imidazodiazepinediones: a new class of adenosine receptor antagonists” (J Med Chem, 1990):

Tests used:
Adenosine A2 receptor [1] = biological target: T1, Adenosine A2 receptor (Rattus norvegicus, UniProt P29276+P30543); test: Antagonism of N-ethylcarboxamido adenosine-stimulated adenylate cyclase associated with stimulation of Adenosine A2 receptor of rat PC12 membranes; assay type: functional, cell membranes, Membrane; conditions: pc-12
Adenosine A2 receptor [2] = biological target: T1, Adenosine A2 receptor; test: Binding affinity for Adenosine A2 receptor from rat striatum using [3H]NECA as radioligand; assay type: protein assay
Adenosine receptor A1 = biological target: T2, Adenosine receptor A1 (Rattus norvegicus, UniProt P25099); test: Binding affinity for Adenosine A1 receptor from rat brain using [3H]-PIA as radioligand
T2 sequence (P25099 whole entry): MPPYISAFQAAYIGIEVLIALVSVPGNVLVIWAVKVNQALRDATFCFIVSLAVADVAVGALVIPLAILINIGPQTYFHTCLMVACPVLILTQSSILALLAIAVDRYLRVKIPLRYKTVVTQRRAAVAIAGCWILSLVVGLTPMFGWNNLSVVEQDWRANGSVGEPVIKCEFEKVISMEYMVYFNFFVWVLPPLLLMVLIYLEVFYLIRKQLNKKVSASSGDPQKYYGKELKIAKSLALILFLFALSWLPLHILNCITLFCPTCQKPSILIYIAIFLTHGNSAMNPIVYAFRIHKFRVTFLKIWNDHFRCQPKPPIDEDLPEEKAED
Outline: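 Rat cerebral cortex membranes incubated with 1 nM [³H]PIA at 37 °C. Means ± SEM, n = 3-5. Where inhibition was incomplete, percent inhibition at the highest concentration tested is reported.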

[3] = biological target: Adenosine A2 receptor (Rattus norvegicus) (UniProt P29276+P30543); test: Inhibition of [3H]NECA binding to Adenosine A2 receptor in rat striatal membrane; assay type: cell membranes; set-up: concentration or dose not given beside the values; conditions: Striatum, concentration not given here
Outline: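 Rat striatal membranes with 4 nM [³H]NECA; 50 nM N⁶-cyclopentyladenosine present to block A1 sites. IC50 converted to Ki by Cheng-Prusoff using KD 8.5 nM for [³H]NECA at A2 receptors. Means ± SEM, n = 3. Where inhibition was incomplete, percent inhibition at the highest concentration tested is reported.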

[4] = biological target: T3, Adenosine receptor A1 (Rattus norvegicus) (UniProt P25099); test: Inhibition of [3H]PIA binding to Adenosine A1 receptor in rat cerebral cortical membrane; assay type: cell membranes; set-up: concentration or dose not given beside the values; conditions: concentration not given here
T3 sequence (whole entry): T2 sequence (P25099 whole entry)
Outline: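 Rat cerebral cortex membranes incubated with 1 nM [³H]PIA at 37 °C. […] Means ± SEM, n = 3-5. Where inhibition was incomplete, percent inhibition at the highest concentration tested is reported.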

Row | Ki (Adenosine A2 receptor [1]) [µM] | Ki (Adenosine A2 receptor [2]) | Ki (Adenosine receptor A1) [µM] | inhibition [3] [%] | inhibition [4] [%] | Structure (SMILES)
1 | 0.88 | 3.8 µM | – | – | – | CCCn1c(=O)c2c(ncn2Cc2ccccc2)n(CCC)c1=O
2 | > 300 | >> 250 uM | > 250 | 11 | 10 | CN1C(=O)CNC(=O)c2c1ncn2C
3 | 7.5 | 32 µM | 6.9 | – | – | CC(C)Cn1c(=O)n(C)c(=O)c2c1ncn2Cc1ccccc1
4 | 5.6 | 46 µM | – | – | – | Cn1c(=O)c2c(ncn2Cc2ccccc2)n(C)c1=O
5 | 6.3 | 9.1 µM | 6.7 | – | – | CC(C)Cn1c(=O)n(C)c(=O)c2nc[nH]c21 [ISOBUTYLMETHYLXANTHINE]
6 | 116 | 140 µM | 11.3 | – | – | CC(C)CN1C(=O)CN(C)C(=O)c2c1ncn2Cc1ccccc1
7 | 170 | > 250 µM | > 250 | 23 | 40 | CCCN1CC(=O)N(CCC)c2ncn(C)c2C1=O
8 | > 300 | >> 250 uM | 104 | 15 | – | CC(C)CN1C(=O)CN(C)C(=O)c2[nH]cnc21
9 | 76 | 81 µM | 16 | – | – | CCN1CC(=O)N(CC)c2ncn(Cc3ccccc3)c2C1=O
10 | > 300 | >> 250 uM | – | 9 | 30 | CN1CC(=O)N(C)c2[nH]cnc2C1=O
11 | > 300 | > 250 µM | – | 20 | 40 | CCN1CC(=O)N(CC)c2[nH]cnc2C1=O
12 | 47 | 52 µM | 11 | – | – | CCCN1CC(=O)N(CCC)c2ncn(Cc3ccccc3)c2C1=O
13 | 260 | > 250 µM | > 250 | 17 | 40 | CCN1CC(=O)N(CC)c2ncn(C)c2C1=O
14 | 120 | > 250 µM | 30 | 30 | – | CN1CC(=O)N(C)c2ncn(Cc3ccccc3)c2C1=O
15 | > 300 | >> 250 uM | 236 | 11 | – | CCCN1C(=O)CNC(=O)c2[nH]cnc21
16 | 250 | > 250 µM | 105 | 40 | – | Cn1cnc2c1c(=O)[nH]c(=O)n2C [THEOBROMINE]
17 | – | – | > 250 | – | – | CN1CC(=O)N(C)c2nc[nH]c2C1=O
18 | 163 | 151 µM | 32 | – | – | CCCN1C(=O)CNC(=O)c2c1ncn2Cc1ccccc1
19 | – | – | > 250 | – | – | CCN1CC(=O)N(CC)c2nc[nH]c2C1=O
20 | > 300 | >> 250 uM | > 250 | 9 | 10 | CN1CC(=O)N(C)c2ncn(C)c2C1=O
